Experimental data as given in ChEMBL document CHEMBL1150283, “Synthesis, cytostatic and anti-HIV evaluations of the new unsaturated acyclic C-5 pyrimidine nucleoside analogues” (Bioorg Med Chem, 2008).

How the values were obtained:
L1210 = experiment: Antiproliferative activity against mouse L1210 cells after 2 days by MTT assay; format: functional, cell-based; conditions: L1210, 48 h
[1] = Antiproliferative activity against human Molt4/C8 cells after 3 days by MTT assay; format: functional, cell-based; conditions: MOLT-4, 72 h
CCRF-CEM = experiment: Antiproliferative activity against human CEM cells after 3 days by MTT assay; format: functional, cell-based; conditions: 72 h
HeLa = experiment: Antiproliferative activity against human HeLa cells after 3 days by MTT assay; format: functional, cell-based; conditions: 72 h
Method in brief: (§1)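 Monolayers grown in DMEM with 10% FBS, 2 mM L-glutamine, penicillin/streptomycin at 37 °C, 5% CO2. Seeded at 1 × 10⁴ to 3 × 10⁴ cells/mL, then exposed 72 h to five 10-fold dilutions (10⁻⁸ to 10⁻⁴ M) from 0.04 M DMSO stocks, with a solvent control. MTT added for 4 h, formazan dissolved in DMSO, A570 read. Percentage growth taken against time-zero and untreated OD. Quadruplicates in three experiments; IC50 by linear regression.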

MCF7 = experiment: Antiproliferative activity against human MCF7 cells after 3 days by MTT assay; format: functional, cell-based; conditions: MCF7, 72 h; method in brief: as §1
MIA PaCa-2 = experiment: Antiproliferative activity against human MiaPaCa2 cells after 3 days by MTT assay; format: functional, cell-based; conditions: MIA PaCa-2, 72 h; method in brief: as §1
SW-620 = experiment: Antiproliferative activity against human SW620 cells after 3 days by MTT assay; format: functional, cell-based; conditions: SW-620, 72 h; method in brief: as §1
HepG2 = experiment: Antiproliferative activity against human HepG2 cells after 3 days by MTT assay; format: functional, cell-based; conditions: HepG2, 72 h; method in brief: as §1
[2] = Cytotoxicity against human WI38 cells after 3 days by MTT assay; format: cell-based; conditions: WI-38, 72 h; method in brief: as §1
[3] = test system: Human immunodeficiency virus 1; experiment: Antiviral activity against HIV1 assessed as inhibition of virus-induced cytopathogenicity in CEM cells; format: functional, organism-based; conditions: Human immunodeficiency virus 1, CCRF-CEM
Method in brief: (§2)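 CEM cell cultures infected with HIV-1 or HIV-2. Virus-induced cytopathicity scored as syncytia formation.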

[4] = test system: Human immunodeficiency virus 2; experiment: Antiviral activity against HIV2 assessed as inhibition of virus-induced cytopathogenicity in CEM cells; format: functional, organism-based; conditions: Human immunodeficiency virus 2, CCRF-CEM; method in brief: as §2
Influenza A virus H3N2 = experiment: Antiviral activity against influenza A virus H3N2 assessed as inhibition of virus-induced cytopathogenicity in MDCK cells; format: functional, organism-based
Method in brief: (§3)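 Cytopathicity-reduction assay: Coxsackie B4 virus in HeLa cell cultures; influenza A (H3N2) in MDCK cell cultures. Virus-induced cytopathicity is scored at the time point when untreated virus-exposed cultures reach full cytopathic effect.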

Human alphaherpesvirus 3 = experiment: Antiviral activity against Varicella-Zoster virus assessed as inhibition of virus-induced cytopathogenicity in HEL cells; format: functional, organism-based; conditions: Human alphaherpesvirus 3, HEL
Coxsackievirus B4 = experiment: Antiviral activity against Coxsackie B4 virus assessed as inhibition of virus-induced cytopathogenicity in HeLa cells; format: functional, organism-based; conditions: Enterovirus B; method in brief: as §3

SMILES	IC50 (L1210) [µM]	IC50 [1] [µM]	IC50 (CCRF-CEM) [µM]	IC50 (HeLa) [µM]	IC50 (MCF7) [µM]	IC50 (MIA PaCa-2) [µM]	IC50 (SW-620) [µM]	IC50 (HepG2) [µM]	IC50 [2] [µM]	EC50 [3] [µM]	EC50 [4] [µM]	EC50 (Influenza A virus H3N2) [µM]	EC50 (Human alphaherpesvirus 3) [µM]	EC50 (Coxsackievirus B4) [µM]
CCCCC#Cc1cn(C/C=C\CN2C(=O)c3ccccc3C2=O)c(=O)[nH]c1=O	109	41	100	33	45	> 100	82	17	28	≥ 50	≥ 50			
CCCCc1ccc(C#Cc2cn(C/C=C\CN3C(=O)c4ccccc4C3=O)c(=O)[nH]c2=O)cc1		31	23	85	43	56	> 100	40	17	> 10	> 10			
O=C1c2ccccc2C(=O)N1C/C=C\Cn1cc(C#CCCc2ccccc2)c(=O)[nH]c1=O		146	168	> 100	> 100	> 100	> 100	> 100	> 100	35	≥ 50			
CCCCCC#Cc1cn(C/C=C/CN2C(=O)c3ccccc3C2=O)c(=O)[nH]c1=O	> 500	> 500	> 500	91	44	60	58	9	40	> 50	> 50			
CCCCCCCCC#Cc1cn(C/C=C/CN2C(=O)c3ccccc3C2=O)c(=O)[nH]c1=O	> 250	> 250	> 250	> 100	66	> 100	87	43	53	> 50	> 50			
O=C1c2ccccc2C(=O)N1C/C=C/Cn1cc(C#CCCc2ccccc2)c(=O)[nH]c1=O	44	39	38	29	13	27	11	7.3	31	≥ 10	≥ 10			
CCCCc1ccc(C#Cc2cn(C/C=C/CN3C(=O)c4ccccc4C3=O)c(=O)[nH]c2=O)cc1	42	29	31	94	44	79	> 100	9.1	40	> 10	> 10			
CCCCC#Cc1cn(C/C=C/CN2C(=O)c3ccccc3C2=O)c(=O)[nH]c1=O	236	171	192	89	8.8	77	> 100	7.9	35	≥ 50	≥ 50			
Cc1ccc(C#Cc2cn(C/C=C\CN3C(=O)c4ccccc4C3=O)c(=O)[nH]c2=O)cc1		266	238	> 100	> 100	> 100	> 100	68	> 100	> 250	> 250	20		
O=C1c2ccccc2C(=O)N1C/C=C\Cn1cc(C#Cc2ccc(Br)cc2)c(=O)[nH]c1=O	448	89	80		> 100	> 100	> 100		47	10	> 50			
CCCCCc1ccc(C#Cc2cn(C/C=C\CN3C(=O)c4ccccc4C3=O)c(=O)[nH]c2=O)cc1	28	30	102	> 100	> 100	> 100	> 100	18	> 100	> 2	> 2		8.7	
CCCCCCCCC#Cc1cn(C/C=C\CN2C(=O)c3ccccc3C2=O)c(=O)[nH]c1=O	45	36	39	59	64	68	67		49	> 50	> 50	2.5		
CCCCCCC#Cc1cn(C/C=C/CN2C(=O)c3ccccc3C2=O)c(=O)[nH]c1=O	43	35	28		24	30	32	14	40	≥ 10	≥ 10			
CCCCCc1ccc(C#Cc2cn(C/C=C/CN3C(=O)c4ccccc4C3=O)c(=O)[nH]c2=O)cc1	39	17	23	27	5.6	26	30	4.3	25	14	3.1			12
O=c1[nH]cc(F)c(=O)[nH]1 [FLUOROURACIL]	0.69	20				6.5	8.7	9.2	10					
